The results in this text go back to PubChem BioAssay.

Activity calls are given as the source filed them.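 How the source made its calls, unless noted: active means inhibition at or above 50% at 10 µM; inactive means inhibition below 50%.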

For orientation: inhibition means the change of the read-out against control, counted positive when it falls.

Experiment [1] is described as follows: inhibitors of TNFa-induced NFkB p65 translocation, primary screen, imaging, HUVEC, MLSMR starter and 10KST1 sets (AID 438;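 active means inhibition above 20% together with a positive visual image hit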;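 further: compound added about 3h40 before a 20 min TNFalpha stimulation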;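 on inhibition: signal is the nuclear over cytoplasmic p65 intensity ratio per well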). The settings on record: HUVEC TNFa-induced p65 nuclear translocation; cell count: measured here: nuclei count (cytotoxicity indicator), at 2.08 µM; inhibition: at 2 µM, stronger effect = higher value, 0% TNFa-plus-vehicle, 100% no-TNFa wells.
Experiment [2] is described as follows: inhibitors of mutant huntingtin aggregation, primary screen, imaging, exon1htt(103Q)mCFP cells, high-content imaging (AID 483;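 active means visual image review flags a hit and inhibition of aggregation exceeds 20%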;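 further: compound exposure lasted 3 days before fixation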;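 on nuclei count: percent of the per-plate median nuclei count of sample wells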). The settings on record: exon1htt(103Q)mCFP cell line, aggregate imaging, at 2 µM; inhibition of aggregation: stronger effect = higher value; nuclei count: measured here: cell count, toxicity.
A short description of experiment [3]: inhibitors of E-selectin induction by TNFa, primary screen, imaging, HUVEC, immunofluorescence, MLSMR starter and 10KST1 sets (AID 487;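 active means visually confirmed hit in the image check and inhibition above 20%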;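 on inhibition: signal is fraction of cell area covered by stained E-selectin grains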;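 on nuclei count: 100% = median nuclei count of all wells on the same plate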). The settings on record: HUVEC TNFalpha-induced E-selectin immunofluorescence imaging, at 2 µM; inhibition: stronger effect = higher value; nuclei count: measured here: cell number, toxicity.
In experiment [4] the target is Voltage-gated potassium channel subunit beta-2 (Rattus norvegicus) (UniProt P62483). Description: KvBeta enzyme negative modulators, primary screen, biochemical, NADPH fluorescence (AID 622;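 active means fluorescence slope higher than the sample average by over 3 SD, cut at about -0.22 in these data, passing the limit was not always enough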;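 further: slope of raw intensity against log time taken from 70 to 1610 s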). The settings on record: recombinant KvBeta, 4-cyanobenzaldehyde reduction, at 10 µM, stronger effect = higher value.
Voltage-gated potassium channel subunit beta-2 (Rattus norvegicus), sequence (P62483 whole entry, looked up): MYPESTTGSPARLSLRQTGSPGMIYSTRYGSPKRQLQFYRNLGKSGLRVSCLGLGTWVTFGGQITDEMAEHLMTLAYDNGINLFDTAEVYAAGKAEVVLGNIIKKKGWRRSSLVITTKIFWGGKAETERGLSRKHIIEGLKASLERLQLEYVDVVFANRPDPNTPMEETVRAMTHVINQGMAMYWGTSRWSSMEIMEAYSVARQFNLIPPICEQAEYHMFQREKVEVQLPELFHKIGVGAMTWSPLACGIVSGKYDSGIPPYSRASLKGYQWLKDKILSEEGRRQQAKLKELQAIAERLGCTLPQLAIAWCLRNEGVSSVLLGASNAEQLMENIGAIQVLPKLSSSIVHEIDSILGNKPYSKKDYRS
Experiment [5] has the same target. Description: KvBeta positive modulators, primary screen, biochemical, NADPH fluorescence (AID 623;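 active means NADPH fluorescence slope more negative than the mean of all samples by about 3 SD, 99.7% confidence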;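 further: fluorescence intensity change per second fitted from 20 to 320 s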). The settings on record: Recombinant KvBeta, NADPH fluorescence decrease slope, 10 min; at 10 µM; stronger effect = lower value.
Experiment [6] concerns the target Alpha-2C adrenergic receptor (Homo sapiens) (UniProt P18825). Description: modulators of alpha2C/GIRK thallium flux, primary screen, cell-based, HEK293 alpha2C/GIRK1/2 (AID 624;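 active means fluorescence slope after compound addition differing from the mean of all screened samples at 99.7% confidence, in either direction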;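 further: slope of fluorescence ratio to pre-addition baseline per second over 15 to 24 s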). The settings on record: thallium flux BTC fluorescence, at 10 µM, actives lie on both sides.
Experiment [7] in a line: inhibitors of larval lipid processing in zebrafish, primary screen, whole organism, PED6 fluorescence, gall bladder and intestine (AID 686;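 active means a full or partial loss of lipid-probe fluorescence in the fish gall bladder, intestine or both, judged by eye; inactive means no fluorescence loss, or compound toxic to the fish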;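 further: larvae 5 to 7 days old with five fish per well; signal comes from phospholipase A2 cleavage of quenched PED6 carried via bile; overnight exposure to compound and PED6 before scoring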). The settings on record: Zebrafish larvae PED6 lipid processing, fluorescence scoring; screened at 20 µM (by protocol). The essentials: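 Also added: quenched phospholipase substrate PED6, 100 nM final, ingested by larvae; System: zebrafish larvae, 5-7 d; Quantity: 5 larvae per well; Compound: 20 µM single dose; Schedule: overnight compound and PED6 incubation; Read-out: visual per-well fluorescence inhibition score; Measured by: By-eye fluorescence microscopy; Medium: E3.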

A short description of experiment [8]: inhibitors of Sendai virus-induced IRF3 signaling, primary screen, TLR/RLR signaling modifier project, cell-based, Sendai virus stimulus, luciferase, 10K MLSCN set (AID 602276).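 Further: firefly luciferase from ISG56 promoter only with Renilla not read in this screen; 0% = Sendai virus plus DMSO and 100% = medium plus DMSO without virus.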 The settings on record: HEK293 RL24 IRF3 luciferase reporter, at 10 µM, stronger effect = higher value.
A short description of experiment [9]: inhibitors of poly I:C-induced TLR3 signaling, primary screen, cell-based, poly I:C stimulus, luciferase, 10K MLSCN set (AID 602277;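 active means inhibition of the reporter signal at or above 50%; inactive means inhibition below 50%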). The settings on record: HEK293-TLR3 RL24 IRF3 luciferase reporter, at 10 µM, stronger effect = higher value. (A reporter such as luciferase makes a cellular process visible.)

Alpha-2C adrenergic receptor (Homo sapiens), sequence (P18825 whole entry, looked up): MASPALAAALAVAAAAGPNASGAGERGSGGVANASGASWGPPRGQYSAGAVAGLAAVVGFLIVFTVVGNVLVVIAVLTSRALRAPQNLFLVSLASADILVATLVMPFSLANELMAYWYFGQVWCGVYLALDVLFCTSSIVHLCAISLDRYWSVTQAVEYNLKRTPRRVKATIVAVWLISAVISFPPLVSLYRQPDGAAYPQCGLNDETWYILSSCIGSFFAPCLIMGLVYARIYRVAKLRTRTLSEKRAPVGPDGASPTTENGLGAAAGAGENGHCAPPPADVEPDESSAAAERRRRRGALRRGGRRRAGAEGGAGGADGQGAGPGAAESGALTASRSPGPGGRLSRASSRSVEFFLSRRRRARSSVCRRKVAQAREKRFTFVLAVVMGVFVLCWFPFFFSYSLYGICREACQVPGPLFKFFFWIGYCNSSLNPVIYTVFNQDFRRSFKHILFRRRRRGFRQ

For `CC(C(=O)NC(=O)NC1CCCCC1)N1CCN(c2ccccn2)CC1` (stereo not drawn), the cell count in [1] worked out at 611. The inhibition in experiment [1] was -16.9% (inactive); in experiment [3], 0.2% (inactive); in experiment [8], 5.51% (inactive); in experiment [9] it was 9.31% (inactive). In addition, in experiment [2], the inhibition of aggregation is 8.1% (inactive). Besides, the values for the nuclei count in experiment [2] and in [3] were 107% and 134%, respectively. In experiment [4], the fluorescence slope was -0.397 (inactive). In addition, the NADPH fluorescence slope in experiment [5] was -4.4e-05 (inactive). In addition, the slope in [6] was 0.00612 (inactive). The outcome in [7] was inactive.
With `O=C(CN1CCN(Cc2ccc3c(c2)OCO3)CC1)N1CCc2[nH]c3ccc(F)cc3c2C1`, in [1], the cell count is 687. For the same compound, the inhibition in experiment [1] was 13.9% (inactive); in [3] it was 34.4% (inactive); in experiment [8] it was 12% (inactive); in experiment [9], 4.08% (inactive). Moreover, in experiment [2], the inhibition of aggregation is 6.4% (inactive). In addition, the nuclei count in [2] amounted to 96.6%; in experiment [3], 101%. Further, the fluorescence slope in experiment [4] is -0.409 (inactive). Further, the NADPH fluorescence slope in experiment [5] was -6.8e-05 (inactive). In addition, the slope in [6] was 0.00435 (inactive). For the same compound, the compound was classed as inactive in experiment [7].
Regarding `CN(Cc1ccc(-n2cccn2)cc1)C(=O)c1cnn2c1NC(c1ccco1)CC2C(F)(F)F` (stereo not drawn), in experiment [1], the cell count was 326. Moreover, the inhibition in experiment [1] is 9.3% (inactive); in [3], -100% (inactive); in experiment [8], 8.13% (inactive); in experiment [9], 5.75% (inactive). Further, the inhibition of aggregation in experiment [2] is -30.3% (inactive). The results for the nuclei count in experiment [2] and in experiment [3] were 115% and 120%, respectively. For the same compound, the fluorescence slope in experiment [4] was -0.509 (inactive). Further, in experiment [5], the NADPH fluorescence slope is -4e-05 (inactive). The slope in [6] was 0.00457 (inactive). Besides, in experiment [7], the result was inactive.
Consider `COc1cc(C)c(Br)cc1S(=O)(=O)N1CCOCC1`, for which the cell count in [1] was determined as 397. For the same compound, the inhibition in experiment [1] is 6.3% (inactive); in experiment [3], -68.9% (inactive); in [8], 11.9% (inactive); in [9], 4.48% (inactive). For the same compound, the inhibition of aggregation in experiment [2] is 3.4% (inactive). Besides, the nuclei count in experiment [2] stood at 106%; in [3], 126%. The fluorescence slope in experiment [4] is -0.461 (inactive). Also, in [5], the NADPH fluorescence slope was -4.2e-05 (inactive). In addition, in experiment [6], the slope was 0.00698 (inactive). Besides, the compound was classed as inactive in experiment [7].
For the compound `COc1ccccc1CNC(=O)C(C)NS(=O)(=O)c1ccccc1` (stereo not drawn), the cell count in experiment [1] was determined as 295. Moreover, the inhibition was -11.3% (inactive) in experiment [1], -11.2% (inactive) in experiment [3], -0.773% (inactive) in experiment [8] and 1.85% (inactive) in experiment [9]. Besides, in [2], the inhibition of aggregation was -13.2% (inactive). The nuclei count in experiment [2] came to 107%; in experiment [3], 78%. Also, the fluorescence slope in [4] is -0.406 (inactive). Moreover, the NADPH fluorescence slope in experiment [5] is 2.3e-06 (inactive). In [6], the slope was 0.00647 (inactive). Further, the result in [7] was inactive.
Regarding `C1=C(CCNc2ncnc3c2cnn3-c2ccccc2)CCCC1`, in [1], the cell count is 355. For the same compound, the inhibition in [1] was 2.8% (inactive); in experiment [3], -22.4% (inactive); in [8], -36.5% (inactive); in [9], -142% (inactive). The inhibition of aggregation in experiment [2] was 17.1% (inactive). For the same compound, the values for the nuclei count in experiment [2] and in experiment [3] were 91.5% and 124%, respectively. Besides, the fluorescence slope in experiment [4] is -0.375 (inactive). For the same compound, the NADPH fluorescence slope in experiment [5] is -6.3e-05 (inactive). Also, in experiment [6], the slope was 0.00514 (inactive). Further, the compound was called inactive in [7].
With `COC(=O)C1=C(C)N(Cc2ccco2)C(=O)C1`, the cell count in [1] was 302. Also, the inhibition in experiment [1] was 0.7% (inactive); in experiment [3], -12.5% (inactive); in experiment [8], 8.55% (inactive); in experiment [9], 8.79% (inactive). Besides, in experiment [2], the inhibition of aggregation is 26.2% (inactive). Further, the nuclei count in experiment [2] was found to be 99.6%; in [3], 101%. In experiment [4], the fluorescence slope is -0.42 (inactive). For the same compound, the NADPH fluorescence slope in [5] is -3.5e-05 (inactive). Besides, the slope in [6] was 0.00527 (inactive). For the same compound, in experiment [7], the call was inactive.
For `CC(C)(C)n1ncc2c(=O)n(CC(=O)NCc3ccccc3)cnc21`, the cell count in experiment [1] came to 615. The inhibition is 2.4% (inactive) in experiment [1], -117% (inactive) in [3], -28.3% (inactive) in experiment [8] and 69.7% (active) in experiment [9]. Besides, the inhibition of aggregation in [2] is 0.5% (inactive). Further, the nuclei count in [2] turned out to be 82.4%; in experiment [3], 104%. Besides, the fluorescence slope in [4] was -0.296 (inactive). Also, in experiment [5], the NADPH fluorescence slope was -1.3e-05 (inactive). For the same compound, the slope in experiment [6] is 0.00536 (inactive). Besides, the compound was classed as inactive in experiment [7].
As to `CCCn1c(=O)c(C(=O)NCc2ccccn2)c(O)c2ccccc21`, the cell count in [1] came to 345. In addition, the inhibition in experiment [1] is 4.2% (inactive); in experiment [3], -32.3% (inactive); in [8], -22.2% (inactive); in [9] it was -53.3% (inactive). Further, in experiment [2], the inhibition of aggregation was -20.9% (inactive). Also, the values for the nuclei count in experiment [2] and in [3] were 111% and 108%, respectively. Also, the fluorescence slope in experiment [4] was -0.403 (inactive). The NADPH fluorescence slope in experiment [5] was -9e-05 (inactive). In addition, in experiment [6], the slope is 0.00521 (inactive). Also, the call in [7] was inactive.
